# Measured values: ChEMBL document CHEMBL3785041, “Discovery of a Potent Free Fatty Acid 1 Receptor Agonist with Low Lipophilicity, Low Polar Surface Area, and Robust in Vivo Efficacy” (J Med Chem, 2016)
# Activity calls are given as the source filed them. The rule behind the calls is not given here.
# Key:
# [1] = biological target: T1, Free fatty acid receptor 4 (Homo sapiens) (UniProt Q5NUL3); assay: Agonist activity at human C-terminal YFP-tagged FFA4 receptor expressed in HEK293 cells incubated for 5 mins by BRET based beta-arrestin 2 recruitment assay relative to TUG-424; assay type: cell-based
# T1 sequence (whole entry): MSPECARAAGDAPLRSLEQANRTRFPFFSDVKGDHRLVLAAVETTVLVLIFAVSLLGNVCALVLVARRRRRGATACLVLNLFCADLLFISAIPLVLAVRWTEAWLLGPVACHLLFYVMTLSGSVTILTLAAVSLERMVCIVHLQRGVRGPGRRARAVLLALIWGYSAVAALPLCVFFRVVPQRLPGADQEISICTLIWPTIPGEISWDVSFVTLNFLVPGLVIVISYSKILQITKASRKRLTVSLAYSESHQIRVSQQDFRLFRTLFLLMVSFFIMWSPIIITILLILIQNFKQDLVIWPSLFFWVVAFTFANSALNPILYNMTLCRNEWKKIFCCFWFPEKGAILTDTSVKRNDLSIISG
# Method in brief: (§1)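 Human FFA4 counter-screen using a β-arrestin mobilization read-out. Efficacy is expressed relative to a reference alkyne FFA1 agonist tested at 10 μM.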
# [2] = biological target: T2, Free fatty acid receptor 1 (Homo sapiens, UniProt O14842); assay: Agonist activity at human FFA1 receptor expressed in human 1321N1 cells measured for 50 intervals of 0.4 secs by calcium mobilization assay; assay type: functional, cell-based
# Method in brief: (§2)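 Ca²⁺ read-out at human FFA1. Efficacy is expressed relative to TUG-20 (3-(4-(benzyloxy)phenyl)propanoic acid).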
# [3] = biological target: T3, Free fatty acid receptor 4 (Homo sapiens, UniProt Q5NUL3); assay: Agonist activity at human C-terminal YFP-tagged FFA4 receptor expressed in HEK293 cells incubated for 5 mins by BRET based beta-arrestin 2 recruitment assay; assay type: cell-based; method in brief: as §1
# T3 sequence (Q5NUL3 whole entry): T1 sequence (whole entry)
# [4] = biological target: T2, Free fatty acid receptor 1; assay: Agonist activity at human FFA1 receptor expressed in human 1321N1 cells measured for 50 intervals of 0.4 secs by calcium mobilization assay relative to TUG-20; assay type: functional, cell-based; method in brief: as §2
# [5] = Drug metabolism in human liver microsomes assessed as cytochrome P450-mediated compound oxidation by measuring drug recovery after 1 hr by HPLC analysis; assay type: ADME; conditions: read-out: Drug recovery
# [6] = Tmax in C57BL/6 mouse plasma at 10 mg/kg, po; assay type: ADME, organism-based
# [7] = Chemical stability in 0.1 M phosphate buffered saline assessed as drug recovery at 37 degC after 24 hrs; assay type: physicochemical; conditions: read-out: Drug recovery
# [8] = Chemical stability in fasted state simulated intestinal fluid assessed as drug recovery at 37 degC after 2 hrs; assay type: physicochemical; conditions: read-out: Drug recovery
# Mus musculus [9] = assay: Antidiabetic activity in C57BL/6 mouse assessed as reduction in plasma glucose level at 10 mg/kg administered 15 mins through oral gavage prior to glucose challenge measured after 30 to 120 mins by OGTT; assay type: functional, organism-based
# [10] = biological target: T2, Free fatty acid receptor 1; assay: Potency index, ratio of alpha-linolenic acid EC50 to compound EC50 for human FFA1 receptor expressed in human 1321N1 cells; assay type: cell-based
# [11] = Lipophilicity, log D of compound at pH 7.4; assay type: physicochemical; conditions: buffer
# Mus musculus [12] = assay: Antidiabetic activity in C57BL/6 mouse assessed as increase in plasma insulin level at 10 mg/kg administered 15 mins through oral gavage prior to glucose challenge measured after 30 mins by ELISA; assay type: functional, organism-based
# [13] = Half life in C57BL/6 mouse plasma at 10 mg/kg, po; assay type: ADME, organism-based
# [14] = Chemical stability in fasted state simulated gastric fluid assessed as drug recovery at 37 degC after 2 hrs; assay type: physicochemical; conditions: read-out: Drug recovery
# [15] = AUC (0 to infinity) in C57BL/6 mouse plasma at 10 mg/kg, po; assay type: ADME, organism-based; design: dose 10 mg/kg, route oral, time infinity
# [16] = Aqueous kinetic solubility in phosphate buffered saline at 200 uM by turbidimetric assay; assay type: physicochemical; conditions: read-out: Kinetic_solubility
# [17] = Chemical stability in fed state simulated intestinal fluid assessed as drug recovery at 37 degC after 2 hrs; assay type: physicochemical; conditions: read-out: Drug recovery
# [18] = Ratio of Cmax in C57BL/6 mouse plasma to EC50 for human FFA1 receptor expressed in human 1321N1 cells
# Mus musculus [19] = assay: Clearance in C57BL/6 mouse plasma at 10 mg/kg, po; assay type: ADME, organism-based; conditions: in vivo
# [20] = Cmax in C57BL/6 mouse plasma at 10 mg/kg, po; assay type: ADME, organism-based; design: dose 10 mg/kg, route oral
# T2 sequence (O14842 whole entry): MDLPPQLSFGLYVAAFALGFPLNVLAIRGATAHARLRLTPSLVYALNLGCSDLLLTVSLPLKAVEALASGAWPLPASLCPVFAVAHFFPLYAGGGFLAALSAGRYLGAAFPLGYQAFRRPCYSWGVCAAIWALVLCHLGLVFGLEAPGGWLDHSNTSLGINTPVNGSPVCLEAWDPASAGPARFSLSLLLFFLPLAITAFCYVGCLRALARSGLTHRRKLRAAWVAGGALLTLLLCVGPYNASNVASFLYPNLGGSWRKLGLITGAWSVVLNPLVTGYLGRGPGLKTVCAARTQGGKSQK
SMILES,Efficacy [1] [%],EC50 ([2]; read-out: pEC50 (converted)) [µM],EC50 [3] [µM],Efficacy [4] [%],further results
O=C(O)CCc1ccc(C#CC2CCCCC2)cc1,118,0.513,9.55,98,–
O=C(O)CCc1ccc(C#CCc2ccccc2)cc1,113,0.389,10.5,103,–
C/C(C#Cc1ccc(CCC(=O)O)c(F)c1)=C/CO,–,–,> 100,105,–
C#Cc1ccc(CCC(=O)O)cc1,–,> 100,> 100,–,–
O=C(O)CCc1ccc(C#CC2=CCCCC2)cc1,–,0.2,> 100,100,–
C/C=C/C#Cc1ccc(CCC(=O)O)c(F)c1,38,0.209,34.7,97,–
O=C(O)CCc1ccc(C#CC2CC2)cc1,–,5.01,> 100,128,–
C=C(C)C#Cc1ccc(CCC(=O)O)cc1,–,0.417,> 100,108,–
COc1ccc(CCN(C)CCCC(C#N)(c2ccc(OC)c(OC)c2)C(C)C)cc1OC (centres undefined),–,–,–,–,remaining at 1 h [5]: 23%
O=C(O)CCc1ccc(C#CC2CCCC2)cc1,105,0.49,33.9,94,–
CC/C=C\C/C=C\C/C=C\CCCCCCCC(=O)O [LINOLENIC ACID],–,–,–,–,EC50 ([2]; read-out: EC50): 3 µM
C/C=C(/C)C#Cc1ccc(CCC(=O)O)c(F)c1,101,–,20,103,Tmax [6]: 15 min; remaining at 24 h [7]: 100%; remaining at 2 h [8]: 100%; Activity (Mus musculus [9]): Active; Ratio EC50 [10]: 100; EC50 ([2]; read-out: EC50): 0.02 µM; logD [11]: 1.79; Activity (Mus musculus [12]): Active; half-life [13]: 99 min; remaining at 2 h [14]: 84%; AUC(0-inf) [15]: 138 µM·h; solubility kinetic at 200 µM [16]: 191 µM; remaining at 2 h [17]: 95%; remaining at 1 h [5]: 38%; Ratio [18]: >1000; clearance (Mus musculus [19]): 0.49 mL/min/kg; Cmax [20]: 44.7 µM
O=C(O)CCc1ccc(C#CCCc2ccccc2)cc1,102,1.82,4.79,128,–
C/C=C\C#Cc1ccc(CCC(=O)O)c(F)c1,49,0.0479,17.8,91,–
CC(C)=C(C)C#Cc1ccc(CCC(=O)O)cc1,102,0.0832,7.59,105,–
C=C(C)C#Cc1ccc(CCC(=O)O)c(F)c1,–,–,> 100,106,–
CCCCCCCC#Cc1ccc(CCC(=O)O)cc1,102,1.45,4.07,84,–
O=C(O)CCc1ccc(C#CC2(O)CCCCC2)cc1,–,–,> 100,–,pEC50 ([2]; 1321-n1): < 4
C/C=C(\C)C#Cc1ccc(CCC(=O)O)c(F)c1,89,–,26.3,97,–
